The text below walks through data of ChEMBL document CHEMBL4477197, “Antitumor Activity of Spicatoside A by Modulation of Autophagy and Apoptosis in Human Colorectal Cancer Cells” (J Nat Prod, 2016).

One may read the IC50 as the concentration that gives 50% inhibition. Read a low IC50 as inhibition by little substance. What is called inhibition in vivo is the change of the read-out against control, counted positive when it falls.

The subject of experiment [1] is MDA-MB-231. Put plainly: Antiproliferative activity against human MDA-MB-231 cells after 24 to 72 hrs by SRB assay. The class given is functional, cell-based. The method, boiled down:
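Cells from ATCC were grown at 37 °C in 5% CO2, in RPMI 1640 (A549, HCT116, SNU-638) or DMEM (MDA-MB-231, SK-HEP-1, MRC5) with 10% FBS. They were seeded at 6 × 10^3 cells/well for 24 h, then exposed for 72 h. Cells were TCA-fixed, stained with 0.4% SRB, and read at 515 nm against day-zero plates. IC50 came from nonlinear regression, as means ± SD.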
Background: In SRB staining, fixed cells bind dye roughly in proportion to their protein.

Experiment [2] deals with HCT-116. Put plainly: Induction of autophagy in human HCT116 cells assessed as vacuole formation in cytoplasm at 20 uM by inverted phase contrast microscopy relative to control. The class given is functional, cell-based. The method, boiled down: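 HCT116 cells were exposed to 20 μM compound or vehicle. Cytoplasmic vacuoles were inspected and photographed under an inverted phase-contrast microscope at 100×.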

Experiment [3] has as its system HCT-116. As to the kind of experiment: Induction of autophagy in human HCT116 cells assessed as formation of acidic vesicular organelles at 20 uM after 24 hrs by acridine orange staining based assay relative to control. The class given is functional, cell-based. An outline of the steps:
(§1)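 Cells were seeded at 1 × 10^5/well, grown 24 h, then treated 24 h with 20 μM compound, 2.5 nM bafilomycin A1, or both. They were stained with acridine orange (2 μg/mL) for 15 min and washed in DPBS. AO-positive cells were quantified by high-content imaging and expressed as an index versus vehicle. Triplicates.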

For experiment [4], the system named is HCT-116. As to the kind of experiment: Induction of autophagy in human HCT116 cells assessed as formation of acidic vesicular organelles at 20 uM after 24 hrs in presence of bafilomycin A1 by acridine orange staining based assay. It is filed as functional, cell-based. The method, boiled down:
as §1

The test system of experiment [5] is HCT-116. As to the kind of experiment: Induction of autophagy in human HCT116 cells assessed as accumulation of LC3-2 after 24 hrs by Western blot analysis. It is filed as functional, cell-based. An outline of the steps: (§2)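 HCT116 cells were cultured 24 h with the indicated concentrations. Lysates were made in SDS buffer with NaF and orthovanadate and quantified by BCA; 10–30 μg protein was separated by 6–15% SDS-PAGE and transferred to PVDF. After 5% BSA blocking, blots were probed for LC3-II, beclin 1, p62, LAMP1 and cathepsin D, with ECL detection.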
A general note: In western blotting, separated proteins are transferred to a membrane and probed.

The test system of experiment [6] is HCT-116. As to the kind of experiment: Induction of autophagy in human HCT116 cells assessed as accumulation of beclin 1 after 24 hrs by Western blot analysis. It is filed as functional, cell-based. An outline of the steps: as §2
Experiment [7] relates to HCT-116. As to the kind of experiment: Induction of autophagy in human HCT116 cells assessed as upregulation of cathepsin D expression at 10 to 30 uM after 24 hrs by Western blot analysis. It is filed as functional, cell-based. An outline of the steps: as §2
Experiment [8] is described as follows: Inhibition of PI3K/Akt/mTOR in human HCT116 cells assessed as downregulation of PI3K p85 at 10 to 30 uM after 24 hrs by Western blot analysis. It is filed as cell-based. An outline of the steps:
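HCT116 cells (RPMI 1640, 10% FBS, 37 °C, 5% CO2) exposed to the compound for 24 h, then lysed in 2× SDS sample buffer with NaF and orthovanadate and boiled. BCA-normalised protein (10−30 μg) run on 6−15% SDS-PAGE and blotted to PVDF. Blocked in 5% BSA/PBS-Tween, probed for PI3K, PTEN, Akt and mTOR, and detected by ECL. Blots are representative of three determinations.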

Experiment [9] concerns the target MAP kinase p38 (Homo sapiens) (UniProt O15264+Q15759+Q16539+P53778). As to the kind of experiment: Induction of p38 phosphorylation in human HCT116 cells after 24 hrs by Western blot analysis. The class given is cell-based.
For experiment [10], the target named is c-Jun N-terminal kinase, JNK (Homo sapiens) (UniProt P45983+P53779+P45984). As to the kind of experiment: Activation of JNK in human HCT116 cells after 24 hrs by Western blot analysis. The class given is cell-based.
The test system of experiment [11] is HCT-116. As to the kind of experiment: Growth inhibition of human HCT116 cells after 48 hrs by SRB assay. It is filed as functional, cell-based. An outline of the steps: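 SRB assay. Cells were seeded at 6 × 10^3/well, grown 24 h, then fixed as day-zero controls or treated 24 or 48 h. They were fixed with 10% TCA and stained with 0.4% SRB in 1% acetic acid; dye was dissolved in 10 mM Tris pH 10.0 and read at 515 nm. Proliferation was normalized to day zero and control, and IC50 came from nonlinear regression. n = 3.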

For experiment [12], the system named is HCT-116. Put plainly: Induction of apoptosis in human HCT116 cells assessed as cell rounding after 48 hrs. It is filed as functional, cell-based.
The test system of experiment [13] is HCT-116. Put plainly: Induction of apoptosis in human HCT116 cells assessed as cell shrinkage after 48 hrs. The class given is functional, cell-based.
The subject of experiment [14] is HCT-116. Put plainly: Cell cycle arrest in human HCT116 cells assessed as accumulation at subG1 phase at 20 uM after 48 hrs by propidium iodide staining based flow cytometry. It is filed as functional. For orientation: In flow cytometry, cells or beads pass a laser one at a time.
Experiment [15] has as its system HCT-116. Put plainly: Cell cycle arrest in human HCT116 cells assessed as accumulation at subG1 phase at 30 uM after 48 hrs by propidium iodide staining based flow cytometry. It is filed as functional.
The subject of experiment [16] is HCT-116. As to the kind of experiment: Induction of apoptosis in human HCT116 cells assessed as increase in t-BID levels after 48 hrs by Western blot analysis. The class given is functional, cell-based.
Experiment [17] deals with HCT-116. Put plainly: Induction of autophagy in human HCT116 cells assessed as increase in LC3-2 expression at 30 uM at 24 hrs by Western blot analysis. It is filed as functional, cell-based.
For experiment [18], the system named is HCT-116. Put plainly: Induction of apoptosis in human HCT116 cells assessed as caspase 8 cleavage at 30 uM upto 48 hrs by Western blot analysis. The class given is functional, cell-based. The method, boiled down:
(§3)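 Time course: HCT116 cells were exposed to 30 μM compound for 6, 12, 24, 36 and 48 h. LC3-II, beclin 1, cleaved caspase-8 and cleaved PARP were measured by Western blot (SDS-PAGE, PVDF, ECL) with β-actin as internal standard.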

The subject of experiment [19] is HCT-116. Put plainly: Induction of apoptosis in human HCT116 cells assessed as PARP cleavage at 30 uM upto 48 hrs by Western blot analysis. The class given is functional, cell-based. The method, boiled down:
as §3

Experiment [20] deals with HCT-116. Put plainly: Induction of caspase 8 cleavage in human HCT116 cells at 30 uM after 48 hrs in presence of caspase 8 inhibitor z-IETD-FMK by Western blot analysis. The class given is functional, cell-based. The method, boiled down: (§4)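 HCT116 cells were cultured 48 h with 30 μM compound, with or without 20 μM z-IETD-FMK. Lysates were made in SDS loading buffer and 10–30 μg protein was resolved by 6–15% SDS-PAGE and transferred to PVDF. Blots were probed for cleaved caspase-8, beclin 1, cleaved beclin 1 and LC3-II, and detected by ECL.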

In experiment [21] the test system is HCT-116. As to the kind of experiment: Induction of beclin 1 cleavage in human HCT116 cells at 30 uM after 48 hrs in presence of caspase-8 inhibitor z-IETD-FMK by Western blot analysis. It is filed as functional, cell-based. An outline of the steps:
as §4

The test system of experiment [22] is HCT-116. As to the kind of experiment: Antitumor activity against human HCT116 cells xenografted in BALB/c-nu mouse assessed as inhibition of tumor weight at 2.5 mg/kg, ip administered three times per week for 28 days measured post dosing relative to control. The class given is functional. As to conditions: HCT-116, ip, 672 h. An outline of the steps:
(§5)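 Nude mice bearing subcutaneous HCT116 flank tumors (2 × 10^6 cells) were randomized at ~200 mm3, five per group. Dosing was 2.5 or 5 mg/kg ip in saline/0.5% Tween 80, three times weekly for 28 days, with vehicle controls. Tumors were excised on day 28 and weighed; inhibition was expressed against the vehicle group.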

For experiment [23], the system named is HCT-116. Put plainly: Antitumor activity against human HCT116 cells xenografted in BALB/c-nu mouse assessed as inhibition of tumor weight at 5 mg/kg, ip administered three times per week for 28 days measured post dosing relative to control. It is filed as functional. Particulars: HCT-116, ip, 672 h. An outline of the steps: as §5

Molecules are shown by their SMILES. Active and inactive are the calls of the source. The rule behind the calls is not given here.

As to `C[C@H]1CC[C@@]2(OC1)O[C@H]1C[C@H]3[C@@H]4CC=C5C[C@@H](O)C[C@@H](O[C@@H]6O[C@H](C)[C@H](O)[C@H](O[C@@H]7OC[C@@H](O)[C@H](O)[C@H]7O)[C@H]6O[C@@H]6O[C@H](CO)[C@@H](O)[C@H](O)[C@H]6O)[C@]5(C)[C@H]4CC[C@]3(C)[C@H]1[C@@H]2C`, the half-inhibitory concentration (IC50) in [1] was 29.6 µM; in [11] (HCT-116, 48 h) it was 20.9 µM. The outcome in [2], in experiment [3], in experiment [7], in [12], in experiment [13] and in experiment [17] was Active. For the same compound, the result in experiment [18] and in experiment [19] was Active. Also, the result in [4], in experiment [10], in experiment [20] and in [21] was inactive. The Activity entry was “Dose-dependent effect” in experiment [5]; “Dose-dependent effect” in [6]; “Dose-dependent effect” in experiment [9]; 12.56% in experiment [14]; 45.37% in experiment [15]; “Dose-dependent effect” in experiment [16]. Also, the inhibition entry in [8] is “Active”. In addition, the “growth inhibition (GI)” value in experiment [11] is “Dose-dependent effect”. The inhibition in vivo at 2.5 mg/kg in experiment [22] is 43%. Moreover, the inhibition in vivo at 5 mg/kg in experiment [23] was 56.6%.
